Assay results: PubChem BioAssay AID522 (The Scripps Research Institute Molecular Screening Center, 2006)
In all, about 65,000 compounds went through this assay and about 1,200 (1.8%) were called active. Shown is part of a subset that was picked to be rich in actives. Unmarked numbers belong to inactive results.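 How the source made its calls: active means activation above the mean activation of all tested compounds plus 3 SD (cut at about 50% in these data); inactive means the rest.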

These compounds were tested against Steroidogenic factor 1 (Homo sapiens) (UniProt Q13285) (assay: activators of human SF-1, primary screen, cell-based, CHO-K1, Gal4-SF-1 LBD, luciferase luminescence (AID 522)). Settings: CHO-K1 Gal4-SF-1 LBD luciferase reporter; at 10 µM; active compounds read high; % increase over DMSO SF-1-specific signal.
Steroidogenic factor 1 (Homo sapiens), sequence (Q13285 whole entry, looked up, the tested form may be a part): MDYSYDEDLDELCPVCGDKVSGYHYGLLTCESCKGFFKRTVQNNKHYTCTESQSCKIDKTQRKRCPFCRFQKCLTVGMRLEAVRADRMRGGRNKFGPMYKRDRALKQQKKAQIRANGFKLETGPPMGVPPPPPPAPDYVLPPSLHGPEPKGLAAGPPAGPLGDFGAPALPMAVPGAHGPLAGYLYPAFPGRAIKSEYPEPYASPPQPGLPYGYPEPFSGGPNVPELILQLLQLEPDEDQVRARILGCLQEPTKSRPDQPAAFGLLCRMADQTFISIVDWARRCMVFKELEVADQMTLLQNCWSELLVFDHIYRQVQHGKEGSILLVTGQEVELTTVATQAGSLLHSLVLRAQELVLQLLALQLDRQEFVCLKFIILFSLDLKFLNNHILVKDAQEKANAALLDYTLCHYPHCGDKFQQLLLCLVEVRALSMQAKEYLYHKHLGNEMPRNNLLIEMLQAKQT
In short: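 Test system: transient Gal4-SF-1 LBD reporter, CHO-K1; Amount: 4,000 CHO-K1 cells per well; Doses: 10 µM only; Timing: compound exposure 20 h at 37 °C; Signal: luciferase light emission; Read-out basis: percent activation relative to DMSO median and mock-transfected background; Control set: DMSO negative control and −SF1 background wells; Replicates: one test per compound.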
With CCCCCOC(=O)NCCOC(=O)Nc1ccc(C(=O)OCC)cc1 the activation was -12.6%. For CC(C)(C)NC(=O)c1cc(NC(=O)c2ccco2)cc(NC(=O)c2ccco2)c1, the activation was 22%. Compound COc1ccc(S(=O)(=O)N2CCCC2)c(C)c1C has an activation of -8.5%. For CCOC(=O)c1ccccc1NC(=O)CC1Nc2ccccc2NC1=O (configuration not stated), the activation was 3.2%. With CCCC(=O)N=c1sc2cccc(F)c2n1C the activation was 17.9%. CCOC(=O)c1cc(NC(=O)c2cccnc2)cc(C(=O)OCC)c1 gave an activation of -4.7%. For COc1ccc(NC(=O)c2cccc(NC(=O)c3ccco3)c2)c(OC)c1, the activation was -29.9%. For CC(C)NS(=O)(=O)c1ccc(NC(=O)c2cccnc2)cc1, the activation was 33.9%. O=C(Cn1c(=O)sc2ccccc21)Nc1ccc2c(c1)OCCO2 showed an activation of -9.9%. CCOC(=O)c1ccn(-c2nc(-c3ccco3)cc(C(F)(F)F)n2)n1 gave an activation of 0.6%. C=C(C)CSc1nc(N)c2c3c(sc2n1)CCC3 was tested, and the activation was 51.5% (active). COC(=O)C(NC(C)=O)(Nc1nc2c(s1)CCCC2)C(F)(F)F (configuration not stated) gave an activation of -0.1%. For CC(C)C(=O)Nc1cccc(C(=O)Nc2ccc3c(c2)OCO3)c1, the activation was 55% (active). In the case of CC(C)c1ccc(NC(=O)NC2CCCCC2)cc1, the activation is reported as 100% (active). Cc1cc(NC(=O)c2cnn3cccnc23)n(-c2ccccc2)n1 showed an activation of 2.1%. In the case of COc1ccc(Cn2nnc3c(=O)[nH]c(C4CCN(C(=O)c5ccccc5Cl)CC4)nc32)cc1, the activation is reported as -2.2%. With COc1ccc(NS(=O)(=O)c2ccc(NC(=O)C(C)(C(F)(F)F)C(F)(F)F)cc2)nn1 the activation was -13.6%. Compound COc1ccccc1Nc1ncc(C(C)=O)c(C)n1 has an activation of 34%. For Cn1nnc2cc(C(=O)NCCC3=CCCCC3)ccc21, the activation was 49.9% (active). O=C(Nc1cccnc1)c1ccc2c(c1)OCO2 showed an activation of 13.2%. COC(=O)c1ccc(Oc2nc(NC(C)C)nc(SC)n2)cc1 showed an activation of 2.8%. COc1ccc(NC(=O)C2CCCN(S(=O)(=O)c3cccc4cccnc34)C2)cc1 (configuration not stated) gave an activation of 5.1%. In the case of O=C(Nc1ccc(Cl)cn1)Nc1cccs1, the activation is reported as 47.6%. COc1cc(OC)c(C(=O)Nc2ccc(N(C)C)cc2)cc1OC was tested, and the activation was 51.4% (active). For Cc1ccnc(NC(=O)c2ccc(NC(=O)c3ccco3)cc2)c1, the activation was 46.9%. For O=C(O)C1CCCCC1C(=O)Nc1ccc(Cl)cc1 (configuration not stated), the activation was -2.8%. Work on Cc1ccccc1Cn1c(=O)[nH]c2ccccc21 yielded an activation of -12.9%.
